The source made the active and inactive calls. No cut-off for these calls is given here.
Columns and labels:
[1] = biological target: T1, Serine/threonine-protein kinase D2 (Homo sapiens) (UniProt Q9BZL6); experiment: Inhibition of human PRKD2 (519 to 838 residues) expressed in bacterial expression system assessed as enzyme activity at 1 uM by KINOMEScan assay relative to control; parameters: scale not given: the % may be the effect or the level left
T1 sequence (whole entry): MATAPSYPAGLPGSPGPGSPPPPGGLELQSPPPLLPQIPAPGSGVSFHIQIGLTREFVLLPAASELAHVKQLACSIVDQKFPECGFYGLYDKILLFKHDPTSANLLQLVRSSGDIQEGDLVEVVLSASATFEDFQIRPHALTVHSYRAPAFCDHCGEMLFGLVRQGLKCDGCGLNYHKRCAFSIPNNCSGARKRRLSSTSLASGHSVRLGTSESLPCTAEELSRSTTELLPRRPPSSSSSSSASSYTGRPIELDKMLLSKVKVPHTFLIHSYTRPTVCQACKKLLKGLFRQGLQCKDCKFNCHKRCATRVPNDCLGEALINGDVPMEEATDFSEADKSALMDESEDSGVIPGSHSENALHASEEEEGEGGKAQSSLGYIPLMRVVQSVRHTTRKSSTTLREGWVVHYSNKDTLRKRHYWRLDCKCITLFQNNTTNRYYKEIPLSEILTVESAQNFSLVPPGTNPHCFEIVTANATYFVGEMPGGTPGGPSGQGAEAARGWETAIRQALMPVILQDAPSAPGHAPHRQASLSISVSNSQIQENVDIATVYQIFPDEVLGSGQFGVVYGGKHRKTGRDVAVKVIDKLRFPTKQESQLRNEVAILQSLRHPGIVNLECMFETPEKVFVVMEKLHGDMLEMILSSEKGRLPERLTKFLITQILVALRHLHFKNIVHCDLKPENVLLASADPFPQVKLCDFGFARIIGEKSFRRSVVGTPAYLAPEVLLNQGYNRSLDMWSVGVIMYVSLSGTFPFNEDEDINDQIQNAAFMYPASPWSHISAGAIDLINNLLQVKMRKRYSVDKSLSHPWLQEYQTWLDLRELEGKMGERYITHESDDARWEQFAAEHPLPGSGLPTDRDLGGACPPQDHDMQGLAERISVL
Procedure, shortened: (§1)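 In vitro ATP-site competition binding assay across a panel of 456 kinases, with compound tested at 1 and 10 μM.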

[2] = biological target: Dual specificity mitogen-activated protein kinase kinase 2 (Homo sapiens) (UniProt P36507); experiment: Inhibition of full length human MEK2 (1 to 400 residues) expressed in mammalian expression system assessed as enzyme activity at 1 uM by KINOMEScan assay relative to control; parameters: scale not given: the % may be the effect or the level left
Procedure, shortened: (§2)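 In vitro ATP-site competition binding assay (KinomeScan) across a panel of 456 kinases. Compound was tested at 1 and 10 μM. The read-out is the binding inhibition score relative to control.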

[3] = biological target: Serine/threonine-protein kinase Nek8 (Homo sapiens) (UniProt Q86SG6); experiment: Inhibition of NEK8 in human SKCO1 cells at 1 uM after 4 hrs using biotin labeled DLKTQNILLDK probe by mass-spectrometric analysis relative to control; type: cell-based
[4] = biological target: Receptor-type tyrosine-protein kinase FLT3 (Homo sapiens) (UniProt P36888); experiment: Inhibition of human FLT3 (592 to 969 residues) expressed in bacterial expression system assessed as enzyme activity at 10 uM by KINOMEScan assay relative to control; parameters: scale not given: the % may be the effect or the level left; procedure, shortened: as §1
[5] = biological target: Dual specificity mitogen-activated protein kinase kinase 1 (Homo sapiens) (UniProt Q02750); experiment: Inhibition of full length human MEK1 (1 to 393 residues) expressed in mammalian expression system assessed as enzyme activity at 1 uM by KINOMEScan assay relative to control; parameters: scale not given: the % may be the effect or the level left; procedure, shortened: as §2
[6] = biological target: RuvB-like 2 (Homo sapiens) (UniProt Q9Y230); experiment: Binding affinity to RUVBL2 in human NCI-H23 cells at 1 uM by mass spectrometry based pull down assay; type: cell-based
[7] = biological target: Thioredoxin (Homo sapiens) (UniProt P10599); experiment: Binding affinity to TXN in human NCI-H358 cells at 1 uM by mass spectrometry based pull down assay; type: cell-based
[8] = biological target: Beclin-1 (Homo sapiens) (UniProt Q14457); experiment: Binding affinity to BECN1 in human NCI-H358 cells at 1 uM by mass spectrometry based pull down assay; type: cell-based
[9] = biological target: Vesicle-fusing ATPase (Homo sapiens) (UniProt P46459); experiment: Binding affinity to NSF in human NCI-H358 cells at 1 uM by mass spectrometry based pull down assay; type: cell-based
[10] = biological target: Proto-oncogene tyrosine-protein kinase Src (Homo sapiens) (UniProt P12931); experiment: Binding affinity to SRC in human NCI-H358 cells at 1 uM by mass spectrometry based pull down assay; type: cell-based
[11] = biological target: Peroxiredoxin-4 (Homo sapiens) (UniProt Q13162); experiment: Binding affinity to PRDX4 in human NCI-H358 cells at 1 uM by mass spectrometry based pull down assay; type: cell-based
[12] = biological target: Eukaryotic translation initiation factor 2A (Homo sapiens) (UniProt Q9BY44); experiment: Binding affinity to EIF2A in human NCI-H23 cells at 1 uM by mass spectrometry based pull down assay; type: cell-based
[13] = biological target: DNA replication licensing factor MCM6 (Homo sapiens) (UniProt Q14566); experiment: Binding affinity to MCM6 in human NCI-H23 cells at 1 uM by mass spectrometry based pull down assay; type: cell-based
[14] = biological target: T2, 80S Ribosome (Homo sapiens) (UniProt P08865+P42677+P62753+P15880+P23396+P61247+P62701+P22090+P46782+P62081+P62241+P46781+P46783+P62280+P25398+P62277+P62263+P62841+P62244+P62249+P08708+P62269+P39019+P60866+P63220+P62266+P62847+P62851+P62854+P62979+P62857+P62273+P62861+P39023+P36578+P46777+Q02878+P18124+P62424+P62917+P32969+P27635+P62906+P62913+P30050+P26373+P40429+P50914+P61313+P18621+Q07020+Q02543+P84098+P46778+P35268+P62829+P62750+P83731+P61254+P61353+P46776+P46779+P47914+P62888+P62899+P62910+P49207+P42766+P18077+Q9Y3U8+P83881+P61927+P61513+P63173+P62891+P62945+P05388+P05386); experiment: Binding affinity to RPS23 in human NCI-H23 cells at 1 uM by mass spectrometry based pull down assay; type: cell-based
[15] = biological target: T2, 80S Ribosome (Homo sapiens); experiment: Binding affinity to RPS11 in human NCI-H23 cells at 1 uM by mass spectrometry based pull down assay; type: cell-based
[16] = biological target: T2, 80S Ribosome (Homo sapiens); experiment: Binding affinity to RPL27 in human NCI-H358 cells at 1 uM by mass spectrometry based pull down assay; type: cell-based
[17] = biological target: Protein disulfide-isomerase A4 (Homo sapiens) (UniProt P13667); experiment: Binding affinity to PDIA4 in human NCI-H23 cells at 1 uM by mass spectrometry based pull down assay; type: cell-based
[18] = biological target: ADP-ribosylation factor 5 (Homo sapiens) (UniProt P84085); experiment: Binding affinity to ARF5 in human NCI-H358 cells at 1 uM by mass spectrometry based pull down assay; type: cell-based
Sequence of ADP-ribosylation factor 5 (Homo sapiens) (P84085 whole entry): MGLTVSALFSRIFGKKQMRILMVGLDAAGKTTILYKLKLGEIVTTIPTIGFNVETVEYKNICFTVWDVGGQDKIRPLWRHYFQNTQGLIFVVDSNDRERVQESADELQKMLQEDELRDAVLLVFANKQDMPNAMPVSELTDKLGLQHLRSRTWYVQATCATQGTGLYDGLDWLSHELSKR

Sequence of DNA replication licensing factor MCM6 (Homo sapiens) (Q14566 whole entry): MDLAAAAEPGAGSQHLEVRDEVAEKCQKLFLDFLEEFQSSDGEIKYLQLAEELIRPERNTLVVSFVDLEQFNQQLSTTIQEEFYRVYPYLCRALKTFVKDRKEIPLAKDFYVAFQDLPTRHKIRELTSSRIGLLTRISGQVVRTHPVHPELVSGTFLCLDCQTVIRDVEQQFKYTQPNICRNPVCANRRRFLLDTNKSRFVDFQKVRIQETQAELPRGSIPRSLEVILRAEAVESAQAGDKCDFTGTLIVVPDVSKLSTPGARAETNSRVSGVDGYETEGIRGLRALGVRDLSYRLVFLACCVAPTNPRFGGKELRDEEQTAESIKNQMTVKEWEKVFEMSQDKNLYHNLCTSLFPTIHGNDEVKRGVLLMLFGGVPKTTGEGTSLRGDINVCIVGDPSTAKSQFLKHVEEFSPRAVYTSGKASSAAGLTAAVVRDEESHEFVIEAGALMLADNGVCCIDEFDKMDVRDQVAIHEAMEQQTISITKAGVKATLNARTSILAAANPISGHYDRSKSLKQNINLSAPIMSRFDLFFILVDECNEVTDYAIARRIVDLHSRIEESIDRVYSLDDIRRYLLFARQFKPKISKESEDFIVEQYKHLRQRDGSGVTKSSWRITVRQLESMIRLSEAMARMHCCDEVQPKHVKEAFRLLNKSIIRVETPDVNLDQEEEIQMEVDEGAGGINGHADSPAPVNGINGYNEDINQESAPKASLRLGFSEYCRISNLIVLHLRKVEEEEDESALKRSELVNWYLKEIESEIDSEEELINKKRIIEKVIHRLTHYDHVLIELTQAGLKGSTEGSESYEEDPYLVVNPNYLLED
Sequence of Dual specificity mitogen-activated protein kinase kinase 2 (Homo sapiens) (P36507 whole entry, the tested form may be a part): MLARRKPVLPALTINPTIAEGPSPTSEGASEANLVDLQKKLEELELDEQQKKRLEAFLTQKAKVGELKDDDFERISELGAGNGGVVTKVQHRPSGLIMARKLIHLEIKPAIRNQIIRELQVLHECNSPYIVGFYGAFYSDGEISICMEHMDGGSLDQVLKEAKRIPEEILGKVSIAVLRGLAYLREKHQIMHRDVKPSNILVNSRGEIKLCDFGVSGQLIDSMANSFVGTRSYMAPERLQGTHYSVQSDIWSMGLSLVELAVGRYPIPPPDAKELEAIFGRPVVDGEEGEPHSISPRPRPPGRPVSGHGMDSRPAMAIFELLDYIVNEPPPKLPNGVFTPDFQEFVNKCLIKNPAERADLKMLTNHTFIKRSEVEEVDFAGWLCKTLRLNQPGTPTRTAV
Sequence of RuvB-like 2 (Homo sapiens) (Q9Y230 whole entry): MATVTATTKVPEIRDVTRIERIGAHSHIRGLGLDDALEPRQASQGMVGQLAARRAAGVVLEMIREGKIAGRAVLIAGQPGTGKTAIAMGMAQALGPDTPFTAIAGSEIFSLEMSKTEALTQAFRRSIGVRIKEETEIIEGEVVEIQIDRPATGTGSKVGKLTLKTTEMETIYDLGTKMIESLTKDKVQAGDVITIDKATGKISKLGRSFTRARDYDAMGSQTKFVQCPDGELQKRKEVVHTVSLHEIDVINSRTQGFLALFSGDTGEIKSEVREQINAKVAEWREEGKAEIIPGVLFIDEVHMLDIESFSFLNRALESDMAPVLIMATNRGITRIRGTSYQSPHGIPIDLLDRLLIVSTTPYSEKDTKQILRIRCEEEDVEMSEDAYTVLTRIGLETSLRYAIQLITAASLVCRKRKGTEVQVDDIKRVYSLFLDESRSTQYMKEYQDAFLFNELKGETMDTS
Sequence of Peroxiredoxin-4 (Homo sapiens) (Q13162 whole entry): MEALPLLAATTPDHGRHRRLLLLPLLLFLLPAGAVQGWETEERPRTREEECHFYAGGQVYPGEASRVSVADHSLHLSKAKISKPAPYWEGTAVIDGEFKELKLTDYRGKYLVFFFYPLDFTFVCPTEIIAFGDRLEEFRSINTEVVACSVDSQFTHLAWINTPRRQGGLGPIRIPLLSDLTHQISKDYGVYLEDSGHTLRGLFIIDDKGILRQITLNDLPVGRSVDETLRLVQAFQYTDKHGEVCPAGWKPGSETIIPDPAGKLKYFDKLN
Sequence of Beclin-1 (Homo sapiens) (Q14457 whole entry): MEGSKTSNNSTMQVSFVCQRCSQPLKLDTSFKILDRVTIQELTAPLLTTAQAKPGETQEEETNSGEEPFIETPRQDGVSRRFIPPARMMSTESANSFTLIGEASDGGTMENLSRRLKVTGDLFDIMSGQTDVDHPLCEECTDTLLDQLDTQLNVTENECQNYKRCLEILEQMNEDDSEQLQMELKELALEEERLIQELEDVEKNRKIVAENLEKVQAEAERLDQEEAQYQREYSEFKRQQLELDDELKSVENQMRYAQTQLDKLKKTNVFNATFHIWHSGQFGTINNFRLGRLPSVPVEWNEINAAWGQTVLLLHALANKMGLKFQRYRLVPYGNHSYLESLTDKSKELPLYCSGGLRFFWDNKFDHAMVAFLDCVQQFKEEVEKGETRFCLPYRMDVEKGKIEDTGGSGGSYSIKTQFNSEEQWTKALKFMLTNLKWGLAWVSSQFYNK
Sequence of Protein disulfide-isomerase A4 (Homo sapiens) (P13667 whole entry): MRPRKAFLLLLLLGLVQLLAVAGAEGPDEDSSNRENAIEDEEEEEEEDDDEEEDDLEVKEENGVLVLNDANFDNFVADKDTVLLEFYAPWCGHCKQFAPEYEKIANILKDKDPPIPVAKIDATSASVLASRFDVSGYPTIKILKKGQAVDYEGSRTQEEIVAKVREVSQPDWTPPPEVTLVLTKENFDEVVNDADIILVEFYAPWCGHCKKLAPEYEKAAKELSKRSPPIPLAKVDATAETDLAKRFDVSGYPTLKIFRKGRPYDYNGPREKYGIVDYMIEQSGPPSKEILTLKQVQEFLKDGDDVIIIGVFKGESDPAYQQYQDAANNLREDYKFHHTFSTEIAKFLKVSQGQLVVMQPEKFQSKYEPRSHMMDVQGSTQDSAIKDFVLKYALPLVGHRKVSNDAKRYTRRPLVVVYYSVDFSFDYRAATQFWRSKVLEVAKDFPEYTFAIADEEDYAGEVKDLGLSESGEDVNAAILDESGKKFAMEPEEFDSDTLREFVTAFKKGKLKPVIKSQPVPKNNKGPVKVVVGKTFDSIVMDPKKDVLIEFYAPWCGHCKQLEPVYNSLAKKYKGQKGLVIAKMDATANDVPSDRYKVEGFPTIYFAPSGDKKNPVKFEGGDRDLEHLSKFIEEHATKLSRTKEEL
Sequence of Receptor-type tyrosine-protein kinase FLT3 (Homo sapiens) (P36888 whole entry, the tested form may be a part): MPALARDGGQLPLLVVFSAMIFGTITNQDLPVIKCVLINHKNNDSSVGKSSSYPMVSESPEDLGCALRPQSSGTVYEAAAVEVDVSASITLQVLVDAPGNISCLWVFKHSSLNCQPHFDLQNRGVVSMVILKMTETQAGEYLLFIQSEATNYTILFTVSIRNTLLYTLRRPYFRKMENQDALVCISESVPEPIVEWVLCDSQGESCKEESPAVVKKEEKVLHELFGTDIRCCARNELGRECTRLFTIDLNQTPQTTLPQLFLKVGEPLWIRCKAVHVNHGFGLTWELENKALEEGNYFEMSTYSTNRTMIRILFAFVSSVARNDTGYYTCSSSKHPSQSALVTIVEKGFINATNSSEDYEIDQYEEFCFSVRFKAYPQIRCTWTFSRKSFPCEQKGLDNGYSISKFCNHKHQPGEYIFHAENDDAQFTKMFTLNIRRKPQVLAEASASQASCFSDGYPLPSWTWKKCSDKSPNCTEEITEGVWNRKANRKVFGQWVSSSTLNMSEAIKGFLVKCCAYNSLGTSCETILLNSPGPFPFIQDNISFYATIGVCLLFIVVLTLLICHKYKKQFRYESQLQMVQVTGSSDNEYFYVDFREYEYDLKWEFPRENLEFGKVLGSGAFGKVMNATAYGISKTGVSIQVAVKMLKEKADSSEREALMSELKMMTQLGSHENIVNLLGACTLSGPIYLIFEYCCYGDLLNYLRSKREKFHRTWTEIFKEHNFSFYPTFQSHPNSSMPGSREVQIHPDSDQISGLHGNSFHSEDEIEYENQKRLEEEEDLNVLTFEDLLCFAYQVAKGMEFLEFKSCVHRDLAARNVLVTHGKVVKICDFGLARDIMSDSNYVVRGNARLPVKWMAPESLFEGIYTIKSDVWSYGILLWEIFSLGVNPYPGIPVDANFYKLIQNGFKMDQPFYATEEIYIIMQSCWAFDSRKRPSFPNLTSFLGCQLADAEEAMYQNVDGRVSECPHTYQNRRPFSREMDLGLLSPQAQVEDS
Sequence of Proto-oncogene tyrosine-protein kinase Src (Homo sapiens) (P12931 2-536 limits assumed): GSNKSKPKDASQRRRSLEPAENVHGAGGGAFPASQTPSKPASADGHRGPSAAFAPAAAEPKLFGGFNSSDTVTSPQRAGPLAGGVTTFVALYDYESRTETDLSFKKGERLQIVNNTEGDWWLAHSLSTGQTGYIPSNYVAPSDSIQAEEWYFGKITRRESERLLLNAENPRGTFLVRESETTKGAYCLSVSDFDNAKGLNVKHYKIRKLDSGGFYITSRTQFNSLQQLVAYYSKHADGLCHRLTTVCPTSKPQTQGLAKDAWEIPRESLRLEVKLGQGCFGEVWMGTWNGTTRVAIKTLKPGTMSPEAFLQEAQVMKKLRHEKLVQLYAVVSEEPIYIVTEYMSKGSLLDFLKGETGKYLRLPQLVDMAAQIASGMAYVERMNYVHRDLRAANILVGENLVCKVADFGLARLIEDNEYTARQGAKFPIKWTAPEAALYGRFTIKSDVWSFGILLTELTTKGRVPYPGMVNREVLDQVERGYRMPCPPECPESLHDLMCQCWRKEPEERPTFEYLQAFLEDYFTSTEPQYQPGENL
Sequence of Thioredoxin (Homo sapiens) (P10599 whole entry): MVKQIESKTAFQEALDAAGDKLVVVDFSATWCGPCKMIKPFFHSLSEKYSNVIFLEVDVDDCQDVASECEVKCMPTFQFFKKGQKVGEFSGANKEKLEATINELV

| Activity [6] | Activity [7] | Activity [8] | Activity [9] | Activity [10] | Activity [11] | Activity [12] | Activity [13] | Activity [14] | Activity [15] | Activity [16] | Activity [17] | Activity [18] | SMILES | Activity [1] [%] | Activity [2] [%] | inhibition [3] [%] | Activity [4] [%] | Activity [5] [%] |
| --- | --- | --- | --- | --- | --- | --- | --- | --- | --- | --- | --- | --- | --- | --- | --- | --- | --- | --- |
|  |  |  |  |  |  |  |  |  |  |  |  |  | COc1cc(O)c2c(c1)/C=C/C[C@H](O)[C@H](O)C(=O)/C=C\C[C@H](C)OC2=O | 72 | 0.75 | -9.5 | 0.55 | 0.65 |
| Active | Active | Active | Active | Active | Active | Active | Active | Active | Active | Active | Active | Active | C=CC(=O)Nc1ccccc1Nc1nc(Nc2ccc(N3CCN(CCOCCOCCOCCNC(=O)CCCC[C@@H]4SC[C@@H]5NC(=O)N[C@@H]54)CC3)cc2)ncc1Cl |  |  |  |  |  |
